According to ChEMBL document CHEMBL5532752, “Integrating a quinone substructure into histone deacetylase inhibitors to cope with Alzheimer's disease and cancer” (RSC Med Chem, 2024):
Active and inactive are the calls of the source. The rule behind the calls is not given here.

Experiments:
SH-SY5Y = experiment: Induction of apoptosis in human SH-SY5Y cells assessed as increase in caspase-3 activity at 10 uM incubated for 72 hrs by colorimetric assay relative to control; type: functional
How it was run: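 Cells treated 72 h, collected, PBS-rinsed, lysed on ice 10 min; protein quantified by Bradford. Lysates incubated 2 h at 37 °C with 2× reaction buffer containing 10 mM dithiothreitol and DEVD-pNA caspase-3 substrate. Free pNA read by absorbance at 405 nm; activity expressed as fold over untreated cells. At least 3 independent experiments.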

Neurosphere = experiment: Neuroprotective activity against C57BL/6N mouse neurosphere assessed as increase in NPCs spontaneous differentiation by measuring increase in DCX-positive cells at 2.5 to 5 uM measured after 7 days by immunofluorescence analysis; type: functional, cell-based; details: dose 2.5-5 µM, time 7.0 day
How it was run: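 Thirty 7-day neurospheres plated on Matrigel-coated coverslips with 2.5 or 5 μM compound or DMSO, differentiated 7 days, fixed in 4% PFA, immunostained for Nestin, DCX, Olig2 or GFAP with Alexa 555 secondaries, DAPI counterstain. Intensity index = marker-positive intensity / total DAPI intensity; mean ± SD of 3 fields per condition.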

Structure (SMILES)	fold change (FC) (SH-SY5Y)	Activity (Neurosphere)
CC1=C(NCc2ccc(C(=O)Nc3ccccc3N)cc2)C(=O)c2ccccc2C1=O	1.7	
CC1=C(NCCCCNC(=O)CS)C(=O)c2ccccc2C1=O		Active
